The results in this text go back to PMC9716260 (Cancer Discovery, 2022).

SMILES strings stand for the structures.

Series [1] deals with BRG1 binding sites in BT869 (H3.3K27M-glioma) neurospheres. Kind of series: ATAC-seq chromatin accessibility in drug-treated BT869 neurospheres. In kind it is cell-based, human. As to conditions: BT869, 1 μmol/L, 24 and 48 hours. In outline: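 BT869 neurospheres were exposed to DMSO or 1 μmol/L BRG1/BRM inhibitor or degrader and collected 24 or 48 h later without FACS enrichment of viable cells. Bulk ATAC-seq was run as two biological replicates, each with two technical replicates. Genes linked to differentially accessible peaks were overlapped with single-cell H3K27M glioma metaprograms.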

The next series relates to BRG1/BRM. Put plainly: Immunoblot for BRG1/BRM and cleaved PARP in degrader-treated neurospheres. In kind it is cell-based, human. Summed up:
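BT869, HSJD-DIPG007 and SU-DIPGXIIIP* neurospheres were collected 24, 48 and 72 h after rising degrader concentrations; SU-DIPGXIIIP* was also collected at 6 h. SU-DIPGXIIIP* gave nuclear extracts; the other two gave whole-cell lysates in NP-40/deoxycholate/SDS buffer with protease and phosphatase inhibitors. Blots were blocked in 5% milk/TBST, then BRG1, BRM, PARP, cleaved PARP, GAPDH and H3 antibodies at 1:1,000 overnight at 4°C, then HRP secondary 1 h at RT, then ECL.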

A short description of series [2]: Plasma level after a single subcutaneous injection. In kind it is in vivo. As to conditions: single subcutaneous injection of 50 mg/kg.
In a further series the target is BRG1 (Homo sapiens, UniProt P51532). Kind of series: SILAC quantitative proteomics in BT869 neurospheres. In kind it is cell-based. The following applies: BT869, 1 μmol/L, 2 days of treatment. Summed up: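 BT869 cells were SILAC-labelled for 5 passages in custom TSM medium with heavy (13C615N2 lysine, 13C615N4 arginine) or light amino acids; incorporation was >95%. Cells (1.5 × 106) were seeded 1 day ahead, then given DMSO (light) or 1 μmol/L degrader (heavy) for 48 h. Lysis was in RIPA with protease inhibitors, benzonase and 1 mmol/L DTT. BCA-matched lysates were mixed 1:1. Significance came from a heteroscedastic two-tailed t test.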
Chain of BRG1 (P51532 whole entry): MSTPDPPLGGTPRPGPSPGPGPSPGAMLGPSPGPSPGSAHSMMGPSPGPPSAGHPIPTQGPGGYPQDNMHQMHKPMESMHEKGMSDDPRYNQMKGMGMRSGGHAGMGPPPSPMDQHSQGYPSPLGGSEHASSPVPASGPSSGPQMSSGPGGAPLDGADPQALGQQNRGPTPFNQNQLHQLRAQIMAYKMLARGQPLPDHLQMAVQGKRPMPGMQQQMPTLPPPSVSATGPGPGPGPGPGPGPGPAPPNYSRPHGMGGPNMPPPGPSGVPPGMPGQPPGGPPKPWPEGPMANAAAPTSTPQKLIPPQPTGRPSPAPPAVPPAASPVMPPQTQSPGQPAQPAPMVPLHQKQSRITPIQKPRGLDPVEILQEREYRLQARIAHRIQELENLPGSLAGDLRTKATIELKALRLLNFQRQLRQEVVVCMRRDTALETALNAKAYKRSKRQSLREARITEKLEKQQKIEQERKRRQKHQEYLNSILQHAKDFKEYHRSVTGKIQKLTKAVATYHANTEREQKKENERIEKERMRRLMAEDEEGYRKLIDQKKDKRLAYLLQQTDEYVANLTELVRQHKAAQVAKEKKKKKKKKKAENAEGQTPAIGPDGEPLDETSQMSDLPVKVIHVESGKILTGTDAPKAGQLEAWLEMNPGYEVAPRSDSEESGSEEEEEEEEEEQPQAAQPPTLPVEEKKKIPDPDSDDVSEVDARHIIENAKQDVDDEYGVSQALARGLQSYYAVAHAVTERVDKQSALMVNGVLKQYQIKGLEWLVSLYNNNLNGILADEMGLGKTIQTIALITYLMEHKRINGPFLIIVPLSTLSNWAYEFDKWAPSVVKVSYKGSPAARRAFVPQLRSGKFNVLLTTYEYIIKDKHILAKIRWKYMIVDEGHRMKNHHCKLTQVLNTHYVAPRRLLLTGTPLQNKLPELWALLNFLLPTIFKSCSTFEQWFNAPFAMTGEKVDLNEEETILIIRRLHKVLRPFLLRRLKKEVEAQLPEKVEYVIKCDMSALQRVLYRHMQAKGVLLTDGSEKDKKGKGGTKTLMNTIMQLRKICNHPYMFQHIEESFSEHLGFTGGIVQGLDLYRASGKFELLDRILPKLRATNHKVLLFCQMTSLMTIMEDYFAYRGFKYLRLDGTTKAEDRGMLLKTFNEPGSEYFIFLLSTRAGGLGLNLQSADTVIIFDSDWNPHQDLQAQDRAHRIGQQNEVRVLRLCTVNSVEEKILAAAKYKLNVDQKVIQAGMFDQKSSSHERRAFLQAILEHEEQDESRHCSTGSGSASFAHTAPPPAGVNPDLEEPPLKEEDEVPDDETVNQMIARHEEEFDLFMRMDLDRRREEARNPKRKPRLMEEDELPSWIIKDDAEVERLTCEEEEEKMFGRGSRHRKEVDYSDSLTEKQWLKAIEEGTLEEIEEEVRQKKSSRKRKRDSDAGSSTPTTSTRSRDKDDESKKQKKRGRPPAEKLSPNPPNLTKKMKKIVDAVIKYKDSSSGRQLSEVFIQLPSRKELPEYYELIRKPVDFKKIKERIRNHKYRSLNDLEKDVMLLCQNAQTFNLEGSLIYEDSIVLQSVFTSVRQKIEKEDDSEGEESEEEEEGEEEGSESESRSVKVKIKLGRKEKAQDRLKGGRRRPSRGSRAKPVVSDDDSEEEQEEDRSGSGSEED

Series [3] has as its system BT869 (H3.3K27M-glioma) subcutaneous tumors. Put plainly: Subcutaneous xenograft, BT869. In kind it is in vivo, NSG mice. Summed up:
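Female NSG mice aged about 6–8 weeks were implanted with BT869 cells, 3 × 10^6 in PBS/Matrigel, into the right flank. Groups of 10 received the degrader at 50 mg/kg i.p. daily or vehicle for up to 60 days. BRG1 immunostaining was scored as nuclear DAB OD mean.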

The nature of series [4]: Kinetic solubility analysis. In kind it is physicochemical. As to conditions: PBS, pH 7.4, aqueous buffer, kinetic from dmso stock. Summed up:
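Test compound as a 10 mmol/L DMSO stock was diluted into 50 mmol/L PBS, pH 7.4, to a final 200 μmol/L. This was done in the lower chamber of filter vials by a contract laboratory.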

For series [5], the system named is SW-13 BRG1/BRM-deficient adrenocortical carcinoma cell line. Kind of series: Cell viability in BRG1/BRM-deficient control cell line. In kind it is cell-based. The following applies: Homo sapiens, SW13. Summed up: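 SW-13 cells were dosed with test compound at 24 and 96 h after plating, across 10 nmol/L to 10 μmol/L. Viability was read by CellTiter-Glo 7 days after drug exposure. Concentrations were log10-transformed and responses normalized to DMSO controls. Log IC50 was interpolated from a variable-slope least-squares fit.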

A short description of series [6]: Pharmacokinetic study, drug in plasma and brain after intraperitoneal dose. In kind it is in vivo, CD1 mice. The following applies: after intraperitoneal administration, mass spectrometry. In outline:
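Female CD1 mice, three per time point, received a single i.p. dose of test compound in 10% hydroxypropyl β-cyclodextrin in sterile water. Plasma and brain were collected at 30 min, 2 h and 4 h and quantified by LC/MS-MS. Parameters came from a noncompartmental model.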

On to `Cc1ncsc1-c1ccc([C@H](C)NC(=O)[C@@H]2C[C@@H](O)CN2C(=O)[C@@H](NC(=O)CN2CCN(c3cc(-c4ccccc4O)nnc3N)CC2)C(C)(C)C)cc1` [AU-15330, reference compound], for which, in series [1], the “DNA accessibility at BRG1 binding sites (ATAC-seq)” value is “decrease in DNA accessibility at BRG1 binding sites”. In addition, the “Time to degradation of BRG1/BRM” value in the series on BRG1/BRM (SU-DIPGXIIIP* cells) is no more than 6 h. Besides, in the series with BRG1/BRM (SU-DIPGXIIIP* cells, 6 hours), the “Lowest concentration degrading BRG1/BRM” value was 500 nmol/L.

What is called solubility is the dissolved amount per volume that the medium holds. By IC50 is commonly meant the point on the concentration scale where inhibition reaches its midpoint. As for `O=C1CCC(N2C(=O)c3cccc(NCCCCNC(=O)c4cccc(C#Cc5cc(NC(=O)Nc6ccnc(Cl)c6)ccn5)c4)c3C2=O)C(=O)N1` (stereo not drawn) [JQ-dS-4, 3-((4-(3-(2-chloropyridin-4-yl)ureido)pyridin-2-yl)ethynyl)-N-(4-((2-(2,6-dioxopiperidin-3-yl)-1,3-dioxoisoindolin-4-yl)amino)butyl)benzamide], the Plasma levels in series [2] was 240 ng/mL; in series [2] (converted from ng/mL), roughly 300 nM. Further, the “Proteins degraded (SILAC)” value at BRG1 is “BRG1 was one of the top significant proteins degraded”. Further, in series [1], the “DNA accessibility at BRG1 binding sites (ATAC-seq)” value is on record as “decrease in DNA accessibility at BRG1 binding sites”. Besides, the “Degradation of BRG1 in treated tumors” value in series [3] (BT869 s.c., 50 mg/kg i.p. daily, versus vehicle) is listed as “negligible degradation of BRG1”. In series [3] (mice treated for 45 days, Compound 14 20 mg/kg i.p. daily, JQ-dS-4 50 mg/kg i.p. daily), the “Body weight and toxic effects (plasma, liver, spleen)” value is recorded as “did not observe any significant changes in body weight or toxic effects”. For the same compound, the figures for the “Time to complete degradation of BRG1/BRM” value in the series with BRG1/BRM (BT869 cells), with BRG1/BRM (HSJD-DIPG007 cells) and with BRG1/BRM (SU-DIPGXIIIP* cells) were 48 h, 72 h and 72 h, respectively. In addition, the solubility at 24 h in series [4] is less than 1.56 µM. The compound also returned an IC50 in series [5] of 6 µM. Besides, in series [6], the “Blood–brain barrier penetrance” value is listed as “limited penetration into brain tissue”.
